Source: ChEMBL document CHEMBL3352281, “Canthin-6-one displays antiproliferative activity and causes accumulation of cancer cells in the G2/M phase” (J Nat Prod, 2014)
The source made the active and inactive calls. No cut-off for these calls is given here.

Experiments:
HT-29 [1] = assay: Antiproliferative activity against human HT-29 cells assessed as inhibition of cell growth at 10 to 60 uM after 4 days; type: functional, cell-based; details: HT-29, 96 h
Outline: (§1)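 Cell counting: 40 000 cells/well seeded and grown at 37 °C, 5% CO2 in medium with 10% FCS, 2 mM glutamine and penicillin-streptomycin (Ham's F12 for PC-3, RPMI for Jurkat, DMEM for the others). Compound added from a 50-fold stock in 10% DMSO; controls 0.2% DMSO. Quadruplicate wells trypsinized (Jurkat not) and counted in a Malassez chamber; mean ± SEM, n = 4.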

HT-29 [2] = assay: Induction of apoptosis in human HT-29 cells assessed as induction of procaspase-3 cleavage at 40 uM after 48 hrs by Western blot method; type: functional
Outline: (§2)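 Western blot: 40 000 cells/well exposed 2−4 days to 40 μM (HeLa 10 and 30 μM) or 0.2% DMSO. Lysed in Laemmli buffer, run on 12.5% SDS-PAGE, moved to nitrocellulose. Probed overnight at 4 °C with rabbit anti-caspase-3 (1/1000), then Alexa-488 secondary. β-Actin loading control; fluorescence read on a laser scanner.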

[3] = Antiproliferative activity against human PC3 cells assessed as induction of cell death at 40 to 60 uM after 4 days; type: functional, PC-3
Outline: as §1, with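 “Cells seeded at” for “Cell counting:”, “per well” for “cells/well seeded”, “CO2” for “CO2 in medium”, “HT-29, HeLa, C6, NIH-3T3).” for “the others).”, “solution” for “stock”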

NIH3T3 [4] = assay: Antiproliferative activity against mouse NIH/3T3 cells assessed as inhibition of cell growth at 40 uM after 4 days; type: functional, cell-based; outline: as §1
[5] = Toxicity against human NHDF assessed as reduction in cell viability incubated for 3 days by MTT assay; type: cell-based; details: NHDF cells
Outline: (§3)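 Normal human dermal fibroblasts kept 3 days in DMEM with 10% FCS at increasing concentrations up to 160 μM, DMSO-matched controls. MTT reduction read at 540 nm as percentage viability (mean ± SEM, n = 3), with microscopic morphology scoring.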

PC-3 [6] = assay: Inhibition of DNA synthesis in human PC3 cells assessed as reduction in BrdU incorporation at 40 uM pre-incubated for 30 hrs by Southern blotting method; type: functional
Outline: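 PC-3, 10^6 cells per flask, held 30 h at 40 μM or 0.2% DMSO, then 18 h BrdU labeling. Genomic DNA isolated by proteinase K/phenol-chloroform; 400 ng run on agarose, blotted to nitrocellulose, acid-denatured, probed with anti-BrdU and Alexa 647 secondary. Scanned signal normalized to ethidium bromide DNA fluorescence.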

PC-3 [7] = assay: Induction of apoptosis in human PC3 cells assessed as induction of procaspase-3 cleavage at 40 uM after 48 hrs by Western blot method; type: functional; outline: as §2
PC-3 [8] = assay: Induction of cell cycle arrest in human PC3 cells assessed as accumulation at G1 phase at 40 uM incubated for 48 hrs by propidium iodide staining based flow cytometry (reference value: 57.8 +/- 0.6%); type: functional
Jurkat [9] = assay: Antiproliferative activity against human Jurkat cells assessed as induction of cell death at 40 to 60 uM after 4 days; type: functional
Outline: as §1, with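 “Cells seeded at” for “Cell counting:”, “per well” for “cells/well seeded”, “CO2” for “CO2 in medium”, “HT-29, HeLa, C6, NIH-3T3).” for “the others).”, “solution” for “stock”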

[10] = Antiproliferative activity against mouse NIH/3T3 cells assessed as induction of cell death at 40 to 60 uM after 4 days; type: functional, NIH3T3
Outline: as §1, with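 “Cells seeded at” for “Cell counting:”, “per well” for “cells/well seeded”, “CO2” for “CO2 in medium”, “HT-29, HeLa, C6, NIH-3T3).” for “the others).”, “solution” for “stock”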

PC-3 [11] = assay: Antiproliferative activity against human PC3 cells assessed as inhibition of cell growth at 40 uM after 4 days; type: functional, cell-based; outline: as §1
C6 [12] = assay: Antiproliferative activity against rat C6 cells assessed as induction of cell death at 40 to 60 uM after 4 days; type: functional
Outline: as §1, with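 “Cells seeded at” for “Cell counting:”, “per well” for “cells/well seeded”, “CO2” for “CO2 in medium”, “HT-29, HeLa, C6, NIH-3T3).” for “the others).”, “solution” for “stock”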

PC-3 [13] = assay: Induction of apoptosis in human PC3 cells assessed as induction of procaspase-3 cleavage at 40 uM after 96 hrs by Western blot method; type: functional; outline: as §2
C6 [14] = assay: Antiproliferative activity against rat C6 cells assessed as inhibition of cell growth at 40 uM after 4 days; type: functional, cell-based; outline: as §1
[15] = Antiproliferative activity against mouse NIH/3T3 cells assessed as inhibition of cell growth at 10 to 60 uM after 4 days; type: functional, cell-based; details: NIH3T3, 96 h; outline: as §1
NIH3T3 [16] = assay: Induction of apoptosis in mouse NIH/3T3 cells assessed as induction of procaspase-3 cleavage at 40 uM after 48 hrs by Western blot method; type: functional, cell-based; outline: as §2
HeLa [17] = assay: Antiproliferative activity against human HeLa cells assessed as inhibition of cell growth at 10 to 60 uM after 4 days; type: functional, cell-based; details: 96 h; outline: as §1
HeLa [18] = assay: Antiproliferative activity against human HeLa cells assessed as inhibition of cell growth at 10 uM after 4 days; type: functional; details: 96 h, read-out: GI; outline: as §1
Jurkat [19] = assay: Antiproliferative activity against human Jurkat cells assessed as inhibition of cell growth at 40 uM after 4 days; type: functional, cell-based; outline: as §1
[20] = Toxicity against human NHDF assessed as cell viability at 80 uM incubated for 3 days by MTT assay; type: cell-based; details: NHDF cells, read-out: Activity; outline: as §3
HeLa [21] = assay: Induction of apoptosis in human HeLa cells assessed as induction of procaspase-3 cleavage at 30 uM after 48 hrs by Western blot method; type: functional; outline: as §2
HeLa [22] = assay: Induction of apoptosis in human HeLa cells assessed as induction of procaspase-3 cleavage at 10 uM after 48 hrs by Western blot method; type: functional; outline: as §2
HT-29 [23] = assay: Antiproliferative activity against human HT-29 cells assessed as inhibition of cell growth at 40 uM after 4 days; type: functional, cell-based; outline: as §1
HT-29 [24] = assay: Antiproliferative activity against human HT-29 cells assessed as induction of cell death at 40 to 60 uM after 4 days; type: functional
Outline: as §1, with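 “Cells seeded at” for “Cell counting:”, “per well” for “cells/well seeded”, “CO2” for “CO2 in medium”, “HT-29, HeLa, C6, NIH-3T3).” for “the others).”, “solution” for “stock”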

Jurkat [25] = assay: Antiproliferative activity against human Jurkat cells assessed as inhibition of cell growth at 10 to 60 uM after 4 days; type: functional, cell-based; details: 96 h; outline: as §1
C6 [26] = assay: Antiproliferative activity against rat C6 cells assessed as inhibition of cell growth at 10 to 60 uM after 4 days; type: functional, cell-based; details: C6, 96 h; outline: as §1
PC-3 [27] = assay: Reduction in mitotic spindles formation in human PC3 cells at 40 uM incubated for 48 hrs by tubulin immunofluorescence assay; type: functional; details: PC-3, 48 h
Outline: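 Mitotic spindles: PC-3 in chamber slides (10 000/well), 2 days with 40 μM or 0.2% DMSO. Ethanol/glycine fixation, anti-β-tubulin 1/200 for 2 h at 37 °C, then Alexa 488 secondary. Mitotic cells scored by fluorescence microscopy in random fields; at least 6000−10 000 cells counted per group.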

[28] = Toxicity against human NHDF assessed as cell viability at 160 uM incubated for 3 days by MTT assay; type: cell-based; details: NHDF cells, read-out: Activity; outline: as §3
HeLa [29] = assay: Antiproliferative activity against human HeLa cells assessed as inhibition of cell growth at 40 uM after 2 days; type: functional; details: 48 h, read-out: GI; outline: as §1
PC-3 [30] = assay: Induction of cell cycle arrest in human PC3 cells assessed as accumulation at S phase at 40 uM incubated for 48 hrs by propidium iodide staining based flow cytometry (reference value: 21.6 +/- 0.2%); type: functional
PC-3 [31] = assay: Inhibition of DNA synthesis in human PC3 cells assessed as reduction in post-mitotic nuclei level at 40 uM pre-incubated for 30 hrs by immunofluorescence microscopy (reference value: 85%); type: functional; details: PC-3, read-out: INH
[32] = Antiproliferative activity against human PC3 cells assessed as inhibition of cell growth at 10 to 60 uM after 4 days; type: functional, cell-based; details: PC-3, 96 h; outline: as §1
PC-3 [33] = assay: Induction of cell cycle arrest in human PC3 cells assessed as accumulation at G2/M phase at 40 uM incubated for 48 hrs by flow propidium iodide staining based flow cytometry (reference value: 20 +/- 0.6%); type: functional
[34] = Toxicity against human NHDF assessed as cell viability at 40 uM incubated for 3 days by MTT assay; type: cell-based; details: NHDF cells, read-out: Activity; outline: as §3
C6 [35] = assay: Induction of apoptosis in rat C6 cells assessed as induction of procaspase-3 cleavage at 40 uM after 48 hrs by Western blot method; type: functional, cell-based; outline: as §2
[36] = Toxicity against human NHDF assessed as cell viability up to 20 uM incubated for 3 days by MTT assay; type: cell-based; details: NHDF cells, read-out: Activity; outline: as §3
Jurkat [37] = assay: Induction of apoptosis in human Jurkat cells assessed as induction of procaspase-3 cleavage at 40 uM after 48 hrs by Western blot method; type: functional, cell-based; outline: as §2

Which EC50 (HT-29 [1]) does the source give for `O=c1ccc2nccc3c4ccccc4n1c23` [CANTHIN-6-ONE] here?
The EC50 was 15 µM.

What about the “fold change (FC)” value (HT-29 [2]) of the same compound?
The value was 2.

And the Activity [3]?
Its Activity is “<=30%”.

And the “growth inhibition (GI)” value (NIH3T3 [4])?
The value was “Active”.

And the EC50 at 3 days [5]?
Its EC50 at 3 days is 115 µM.

And the inhibition at 40 µM (PC-3 [6])?
Its inhibition at 40 µM is 80%.

And the “fold change (FC)” value (PC-3 [7])?
The value was 2.

What about the Activity (PC-3 [8]) of the same compound?
Its Activity is 38.1%.

And the Activity (Jurkat [9])?
Its Activity is “<=30%”.

What about the Activity [10] of the same compound?
The Activity was “<=30%”.

What about the “growth inhibition (GI)” value (PC-3 [11]) of the same compound?
The value was “Active”.

And the Activity (C6 [12])?
The Activity was “<=30%”.

And the “fold change (FC)” value (PC-3 [13])?
The value was 7.

What about the “growth inhibition (GI)” value (C6 [14]) of the same compound?
Its value is “Active”.

And the EC50 [15]?
The EC50 was 15 µM.

And the Activity (NIH3T3 [16])?
The Activity was “inactive”.

And the EC50 (HeLa [17])?
Its EC50 is 5 µM.

What about the inhibition of growth at 10 µM (HeLa [18]) of the same compound?
Its inhibition of growth at 10 µM is 100%.

And the “growth inhibition (GI)” value (Jurkat [19])?
The value was “Active”.

What about the viability at 72 h, 80 µM [20] of the same compound?
Its viability at 72 h, 80 µM is 64%.

What about the “fold change (FC)” value (HeLa [21]) of the same compound?
Its value is 3.5.

And the “fold change (FC)” value (HeLa [22])?
The value was 1.5.

And the “growth inhibition (GI)” value (HT-29 [23])?
The value was “Active”.

What about the Activity (HT-29 [24]) of the same compound?
Its Activity is “<=30%”.

What about the EC50 (Jurkat [25]) of the same compound?
The EC50 was 15 µM.

What about the EC50 (C6 [26]) of the same compound?
The EC50 was 15 µM.

What about the inhibition at 40 µM (PC-3 [27]) of the same compound?
The inhibition at 40 µM was 80%.

What about the viability at 72 h, 160 µM [28] of the same compound?
Its viability at 72 h, 160 µM is 33%.

What about the inhibition of growth at 40 µM (HeLa [29]) of the same compound?
Its inhibition of growth at 40 µM is over 90%.

What about the Activity (PC-3 [30]) of the same compound?
The Activity was 13.3%.

What about the inhibition at 40 µM (PC-3 [31]) of the same compound?
Its inhibition at 40 µM is 60%.

And the EC50 [32]?
Its EC50 is 15 µM.

What about the Activity (PC-3 [33]) of the same compound?
The Activity was 47.8%.

What about the viability at 72 h, 40 µM [34] of the same compound?
Its viability at 72 h, 40 µM is 80%.

What about the Activity (C6 [35]) of the same compound?
Its Activity is “inactive”.

What about the viability at 72 h [36] of the same compound?
Its viability at 72 h is 80%.

What about the Activity (Jurkat [37]) of the same compound?
Its Activity is “inactive”.
